The subject of data set [1] is A549. The data set can be described thus: Chemosensitization activity in human A549 cells assessed as inhibition of clonogenic growth at 0.25 uM in presence of 9 uM cisplatin incubated for 2 days followed by replacement of growth media and measured after 8 days by crystal violet staining-based assay relative to control. It is filed as functional. The essentials: (§1)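 A549 seeded at 1000 cells per well in 6-well plates, exposed to drug alone or combined with cisplatin or 5-Fu over a concentration series. Drug-containing medium replaced after 2 days. After a further 8 days, fixed with 1% methanol/1% formaldehyde and stained with 0.5% crystal violet. Percent inhibition at each concentration calculated relative to control.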

Data set [2] deals with A549. The data set is described as follows: Anticlonogenic activity against human A549 cells assessed as inhibition of clonogenic growth at 0.5 uM incubated for 2 days followed by replacement of growth media and measured after 8 days by crystal violet staining-based assay relative to control. The format is functional. The method, boiled down: as §1
Data set [3] deals with A549. The data set is described as follows: Chemosensitization activity in human A549 cells assessed as inhibition of clonogenic growth at 1 uM in presence of 0.25 uM cisplatin incubated for 2 days followed by replacement of growth media and measured after 8 days by crystal violet staining-based assay relative to control. It is filed as functional. The essentials: as §1
In data set [4] the test system is A549. The data set is described as follows: Induction of apoptosis in human A549 cells at 10 uM preincubated with NAC for 1 hr followed by compound addition and measured after 24 hrs by Annexin V-FITC/propidium iodide staining based flow cytometric analysis. It is filed as functional, cell-based. The method, boiled down:
(§2)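 A549 treated 24 h at 1, 5 or 10 µM, with BMS345541 20 µM as control. Inhibitor arms pretreated 1 h with NAC (5 mM) or SP600125 (10 µM) before 10 µM. Cells harvested with EDTA-free trypsin, stained with FITC Annexin V and PI for 15 min at room temperature in the dark, analysed by flow cytometry.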
On the technique in general: In flow cytometry, cells or beads pass a laser one at a time.

Data set [5] in a line: Selectivity index, ratio of IC50 for human HL7702 cells to IC50 for human NCI-H1650 cells. It is filed as toxicity. The essentials:
(§3)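 Selectivity index taken as the logarithm of the ratio of the HL7702 IC50 to the cancer-line IC50. […] Not calculated when an IC50 was lacking.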

A further data set has as its system NCI-H1650. The data set can be described thus: Cytotoxicity against human NCI-H1650 cells assessed as reduction in cell viability after 72 hrs by MTT assay. Particulars: NCI-H1650, 72 h. It is filed as functional, cell-based. The method, boiled down:
(§4)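 Cells in RPMI 1640 with 10% heat-inactivated FBS and penicillin/streptomycin at 37 °C, 5% CO2. Seeded at 4000 per well, adhered overnight, then exposed to graded compound concentrations in triplicate wells for 72 h. MTT (5 mg/mL stock) added for 4 h, dissolved in DMSO, A490 read. IC50 is the concentration reducing viability by 50% versus untreated control.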
(In general: Tetrazolium assays rely on reduction of a dye to a coloured formazan, in cell work by metabolically active cells.)

For data set [6], the system named is A549. The data set is described as follows: Induction of apoptosis in human A549 cells after 24 hrs by Annexin V-FITC/propidium iodide staining based flow cytometric analysis. The format is functional, cell-based. The essentials:
as §2

For data set [7], the system named is A549. The data set can be described thus: Antiproliferative activity against human A549 cells harboring IKKbeta at 6.67 to 60 uM after 24 hrs by MTT assay. The format is functional, cell-based. The essentials: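 A549 (seeded 3 × 10^5 per well, overnight) transfected with IKKβ plasmid or empty vector using lipofectamine 2000 in serum-free medium for 6 h, then moved to 1640 with 10% FBS. Treated at 60, 20 or 6.67 µM for 24 h. MTT (5 mg/mL stock) added for 4 h, formazan dissolved in DMSO, absorbance read at 490 nm.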

The target in data set [8] is T1, NF-kappa-B inhibitor alpha (Homo sapiens) (UniProt P25963).
T1 sequence (whole entry): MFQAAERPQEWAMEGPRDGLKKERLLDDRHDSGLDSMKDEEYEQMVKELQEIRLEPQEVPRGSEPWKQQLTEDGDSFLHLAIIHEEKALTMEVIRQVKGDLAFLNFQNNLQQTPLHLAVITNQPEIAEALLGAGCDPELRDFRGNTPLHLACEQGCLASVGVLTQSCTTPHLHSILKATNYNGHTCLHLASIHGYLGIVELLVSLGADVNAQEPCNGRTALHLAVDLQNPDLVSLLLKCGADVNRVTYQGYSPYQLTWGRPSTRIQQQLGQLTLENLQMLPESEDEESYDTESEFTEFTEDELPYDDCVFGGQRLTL
The data set can be described thus: Inhibition of TNF-alpha induced IkappaBalpha degradation in human A549 cells at 1 to 10 uM preincubated for 1 hr followed by TNF-alpha addition and measured after 15 mins by Western blot analysis. The format is cell-based. The essentials: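 A549 preincubated 1 h at 1, 5 or 10 µM, or with BMS345541 (20 µM), then stimulated with TNFα (1 ng/mL) for 15 min. NAC arm: 5 mM NAC for 1 h, then 10 µM for 1 h. IκBα detected by western blot, GAPDH as loading control.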
(In general: Immunoblotting shows a protein as a band on a membrane.)

Data set [9] has as its system A549. The data set can be described thus: Induction of apoptosis in human A549 cells at 10 uM pretreated with 5 mM NAC for 1 hr followed by compound addition and measured after 24 hrs by Annexin V-FITC/propidium iodide staining based flow cytometric analysis. It is filed as functional, cell-based. The method, boiled down: as §2
Data set [10] concerns A549. The data set can be described thus: Chemosensitization activity in human A549 cells assessed as inhibition of clonogenic growth at 0.25 uM in presence of 0.74 uM cisplatin incubated for 2 days followed by replacement of growth media and measured after 8 days by crystal violet staining-based assay relative to control. The format is functional. The method, boiled down:
as §1

The next data set has as its system L02. The data set is described as follows: Cytotoxicity against human HL7702 cells assessed as reduction in cell viability after 72 hrs by MTT assay. It is filed as cell-based. The settings on record: L02, 72 h. The method, boiled down:
as §4

In data set [11] the test system is A549. The data set can be described thus: Induction of apoptosis in human A549 cells assessed as increase in PARP level after 24 hrs by Western blot analysis. The format is functional, cell-based. The method, boiled down:
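A549 treated at 1, 5 or 10 µM, or with BMS345541 (20 µM), for 24 h. Cleaved PARP and Bax detected by western blot (10% SDS-PAGE, PVDF, 5% milk block, HRP secondary).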

Data set [12] has as its system A549. The data set is described as follows: Cell cycle arrest in human A549 cells assessed as increase in accumulation at G2/M phase after 10 hrs by propidium iodide staining based flow cytometric analysis. It is filed as functional. The essentials: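 A549 (6 × 10^5 per 60 mm dish, overnight) treated at 1, 5 or 10 µM for 10 h, with BMS345541 (20 µM) as positive control. Trypsinized, fixed in ice-cold 70% ethanol at −20 °C for 30 min, treated with RNase A, stained with 50 µg/mL PI, analysed by flow cytometry.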

A short description of data set [13]: Selectivity index, ratio of IC50 for human HL7702 cells to IC50 for human H460 cells. The format is toxicity. The method, boiled down:
as §3

Data set [14] deals with A549. The data set is described as follows: Cytotoxicity against human A549 cells assessed as reduction in cell viability after 72 hrs by MTT assay. Particulars: A549, 72 h. The format is functional, cell-based. The method, boiled down:
as §4

Data set [15] relates to A549. The data set is described as follows: Chemosensitization activity in human A549 cells assessed as inhibition of clonogenic growth at 0.25 uM in presence of 0.25 uM cisplatin incubated for 2 days followed by replacement of growth media and measured after 8 days by crystal violet staining-based assay relative to control. The format is functional. The essentials: as §1

Calls of active or inactive are those of the source. No cut-off for these calls is given here.

By inhibition is commonly meant the change of the read-out against control, counted positive when it falls. A word on the IC50: it is the concentration at which inhibition is half-maximal.

Turning to `COc1cc(/C=C2\CN(C)C/C(=C\c3cc(OC)c(OC)c(OC)c3)C2=O)cc(OC)c1OC`, the “inhibition (INH)” value with A549 [1] was 99%; in the data set with A549 [3], 90%; in the data set on A549 [10], 63%. Further, the inhibition at 0.5 µM in the data set with A549 [2] was determined as 18%. In addition, the outcome in the data set on A549 [4], with A549 [7] and with A549 [9] was inactive. Moreover, the entries for the “log(RatioIC50)” value in [5] and in data set [13] were 1.25 and 1.42, respectively. Besides, the IC50 with NCI-H1650 amounted to 1.5 µM; with L02 it was 26.4 µM; with A549 [14], 1.7 µM. For the same molecule, the Activity entry in the data set with A549 [6], in the data set with A549 [11] and with A549 [12] was “Dose-dependent effect” throughout. Also, the inhibition entry in [8] is “Active”. Moreover, the inhibition at 0.25 µM with A549 [15] amounted to 51%.

The values are drawn from ChEMBL document CHEMBL4152210, “Design, synthesis, anti-lung cancer activity, and chemosensitization of tumor-selective MCACs based on ROS-mediated JNK pathway activation and NF-κB pathway inhibition” (Eur J Med Chem, 2018).
